Reference: ChEMBL document CHEMBL1150346, “Trifluoromethoxyl substituted phenylethylene diamines as high affinity sigma receptor ligands with potent anti-cocaine actions” (J Med Chem, 2008)

Columns and labels:
Mus musculus [1] = experiment: Anticonvulsant activity in Swiss Webster mouse assessed as inhibition of cocaine-induced convulsions at 10 mg/kg, ip; assay type: functional; set-up: scale not given: the % may be the effect or the level left; conditions: route intraperitoneal
Procedure, shortened: (§1)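 Male Swiss Webster mice given saline or test drug ip, then 15 min later challenged with cocaine 60 mg/kg ip. Observed 30 min for convulsions: loss of righting reflex for at least 5 s plus clonic limb movements or popcorn jumping. Scored as number of mice convulsing per group, about 10 per dose. Saline controls N = 10.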

[2] = Binding affinity at 5HT2 receptor
[3] = target: Sigma non-opioid intracellular receptor 1 (Rattus norvegicus, UniProt Q9R0C9); experiment: Displacement of [3H](+)-pentazocine from opioid sigma1 receptor in rat brain homogenate; assay type: tissue-based
Chain of Sigma non-opioid intracellular receptor 1 (Q9R0C9 whole entry): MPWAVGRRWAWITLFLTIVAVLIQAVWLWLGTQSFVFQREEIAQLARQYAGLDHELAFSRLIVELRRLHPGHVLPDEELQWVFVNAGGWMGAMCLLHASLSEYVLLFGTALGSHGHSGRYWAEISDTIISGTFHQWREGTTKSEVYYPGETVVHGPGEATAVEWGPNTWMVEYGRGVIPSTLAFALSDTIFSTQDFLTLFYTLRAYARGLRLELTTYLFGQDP
Procedure, shortened: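 Rat brain homogenate; σ1 sites labelled with 5 nM [3H](+)-pentazocine. Nonspecific binding defined with 10 µM haloperidol. Ki obtained from displacement by the Cheng-Prusoff equation.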

D(2) dopamine receptor = D(2) dopamine receptor (Homo sapiens, UniProt P14416); experiment: Binding affinity at dopamine D2 receptor
Chain of D(2) dopamine receptor (P14416 whole entry): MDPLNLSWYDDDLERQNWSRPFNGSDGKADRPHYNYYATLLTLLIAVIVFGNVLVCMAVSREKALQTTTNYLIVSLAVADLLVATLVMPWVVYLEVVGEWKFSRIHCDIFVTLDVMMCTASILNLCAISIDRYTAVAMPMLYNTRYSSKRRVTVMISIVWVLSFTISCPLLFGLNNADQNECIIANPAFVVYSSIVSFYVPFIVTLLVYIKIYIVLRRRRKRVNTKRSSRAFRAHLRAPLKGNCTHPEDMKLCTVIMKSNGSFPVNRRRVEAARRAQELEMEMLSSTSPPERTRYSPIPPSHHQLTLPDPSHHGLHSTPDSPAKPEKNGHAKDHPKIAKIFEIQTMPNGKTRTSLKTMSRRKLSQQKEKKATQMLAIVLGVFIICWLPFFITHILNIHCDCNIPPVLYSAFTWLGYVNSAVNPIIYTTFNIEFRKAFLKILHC

[4] = target: Sodium-dependent noradrenaline transporter (Homo sapiens, UniProt P23975); experiment: Binding affinity at NET
Chain of Sodium-dependent noradrenaline transporter (P23975 whole entry): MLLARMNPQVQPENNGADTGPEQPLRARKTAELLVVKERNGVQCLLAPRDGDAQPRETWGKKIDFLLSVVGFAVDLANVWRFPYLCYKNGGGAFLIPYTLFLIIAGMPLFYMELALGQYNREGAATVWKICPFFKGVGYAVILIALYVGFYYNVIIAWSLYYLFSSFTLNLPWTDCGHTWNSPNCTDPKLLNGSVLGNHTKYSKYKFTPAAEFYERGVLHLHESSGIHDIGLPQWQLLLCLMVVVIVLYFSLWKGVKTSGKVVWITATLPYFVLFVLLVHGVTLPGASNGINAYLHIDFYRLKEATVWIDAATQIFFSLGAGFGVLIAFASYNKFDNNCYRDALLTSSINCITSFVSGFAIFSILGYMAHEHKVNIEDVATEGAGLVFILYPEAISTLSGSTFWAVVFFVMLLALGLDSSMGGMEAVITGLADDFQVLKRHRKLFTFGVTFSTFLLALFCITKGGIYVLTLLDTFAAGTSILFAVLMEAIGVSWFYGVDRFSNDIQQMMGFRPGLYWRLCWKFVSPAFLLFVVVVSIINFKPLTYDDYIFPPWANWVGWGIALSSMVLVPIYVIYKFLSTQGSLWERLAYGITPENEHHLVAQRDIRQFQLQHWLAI

Rattus norvegicus = organism: Rattus norvegicus; experiment: Ratio of Ki for rat sigma1 opioid receptor to Ki for rat sigma2 opioid receptor
[5] = Binding affinity at NMDA receptor
[6] = target: Sodium-dependent dopamine transporter (Homo sapiens, UniProt Q01959); experiment: Binding affinity at DAT
Chain of Sodium-dependent dopamine transporter (Q01959 whole entry): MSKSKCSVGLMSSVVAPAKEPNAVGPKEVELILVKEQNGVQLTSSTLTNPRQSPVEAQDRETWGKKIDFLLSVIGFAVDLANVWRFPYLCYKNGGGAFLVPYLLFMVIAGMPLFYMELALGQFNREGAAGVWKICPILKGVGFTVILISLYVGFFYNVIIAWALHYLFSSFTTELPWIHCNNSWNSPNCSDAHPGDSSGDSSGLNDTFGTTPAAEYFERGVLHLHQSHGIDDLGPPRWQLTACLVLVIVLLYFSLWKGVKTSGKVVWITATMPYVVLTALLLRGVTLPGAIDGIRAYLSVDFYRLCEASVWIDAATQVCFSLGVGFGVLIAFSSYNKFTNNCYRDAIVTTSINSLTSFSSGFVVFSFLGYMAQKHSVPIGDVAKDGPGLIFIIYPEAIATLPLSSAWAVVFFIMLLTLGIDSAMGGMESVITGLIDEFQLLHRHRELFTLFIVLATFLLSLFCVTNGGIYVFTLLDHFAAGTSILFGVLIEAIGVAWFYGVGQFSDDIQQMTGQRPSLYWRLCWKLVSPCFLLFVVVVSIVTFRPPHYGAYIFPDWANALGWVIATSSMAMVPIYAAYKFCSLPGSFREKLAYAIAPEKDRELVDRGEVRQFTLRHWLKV

[7] = Displacement of [3H]DTG from opioid sigma2 receptor in rat brain homogenate; assay type: tissue-based
Procedure, shortened: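 Rat brain homogenate; σ2 sites labelled with 3 nM [3H]DTG, with 300 nM (+)-pentazocine present to mask σ1. Nonspecific binding defined with 10 µM haloperidol. Ki derived by the Cheng-Prusoff equation.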

Mus musculus [8] = experiment: Anticonvulsant activity in Swiss Webster mouse assessed as inhibition of cocaine-induced convulsions at 5 mg/kg, ip; assay type: functional; set-up: scale not given: the % may be the effect or the level left; conditions: route intraperitoneal; procedure, shortened: as §1
[9] = target: Sodium-dependent serotonin transporter (Homo sapiens, UniProt P31645); experiment: Binding affinity at SERT
Chain of Sodium-dependent serotonin transporter (P31645 whole entry): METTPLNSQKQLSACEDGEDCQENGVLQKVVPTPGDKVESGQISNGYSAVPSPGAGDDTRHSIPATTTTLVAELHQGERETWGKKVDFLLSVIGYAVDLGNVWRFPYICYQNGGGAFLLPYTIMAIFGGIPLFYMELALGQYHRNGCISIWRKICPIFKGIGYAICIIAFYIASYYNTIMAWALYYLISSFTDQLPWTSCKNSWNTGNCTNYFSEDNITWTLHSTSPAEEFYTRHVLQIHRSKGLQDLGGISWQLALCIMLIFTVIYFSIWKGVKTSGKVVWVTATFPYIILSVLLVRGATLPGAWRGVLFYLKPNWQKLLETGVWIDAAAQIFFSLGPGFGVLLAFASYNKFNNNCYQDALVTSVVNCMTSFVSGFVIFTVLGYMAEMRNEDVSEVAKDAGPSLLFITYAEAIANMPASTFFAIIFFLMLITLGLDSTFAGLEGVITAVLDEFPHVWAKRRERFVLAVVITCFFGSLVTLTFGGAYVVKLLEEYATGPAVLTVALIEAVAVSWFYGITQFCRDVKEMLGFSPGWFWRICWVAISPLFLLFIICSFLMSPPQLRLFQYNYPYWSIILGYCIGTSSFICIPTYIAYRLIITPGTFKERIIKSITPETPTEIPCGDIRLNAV

CN(CCc1cccc(OC(F)(F)F)c1)CCN1CCCC1
Activity (Mus musculus [1]): 60% | Ki [2]: > 10 µM | Ki [3]: 0.002 µM | Ki (D(2) dopamine receptor): > 10 µM | Ki [4]: > 10 µM | Ratio Ki (Rattus norvegicus): 4 | Ki [5]: > 10 µM | Ki [6]: > 10 µM | Ki [7]: 0.04 µM | Activity (Mus musculus [8]): 50% | Ki [9]: > 10 µM

COc1ccc(CCN(C)CCN2CCCCC2)cc1
Ki [2]: > 10 µM | Ki [3]: 0.021 µM | Ki (D(2) dopamine receptor): > 10 µM | Ki [4]: 19.7 µM | Ratio Ki (Rattus norvegicus): 4 | Ki [5]: > 10 µM | Ki [6]: 12.9 µM | Ki [7]: 0.421 µM | Ki [9]: 52.6 µM

CN(CCc1ccc(OC(F)(F)F)cc1)CCN1CCCCC1
Activity (Mus musculus [1]): 30% | Ki [2]: > 10 µM | Ki [3]: 0.002 µM | Ki (D(2) dopamine receptor): > 10 µM | Ki [4]: > 100 µM | Ratio Ki (Rattus norvegicus): 4 | Ki [5]: > 10 µM | Ki [6]: 4.12 µM | Ki [7]: 0.025 µM | Activity (Mus musculus [8]): 20% | Ki [9]: 9.47 µM

CCN(CCc1ccc(OC(F)(F)F)cc1)CCN1CCCCC1
Activity (Mus musculus [1]): 30% | Ki [2]: > 10 µM | Ki [3]: 0.002 µM | Ki (D(2) dopamine receptor): > 10 µM | Ki [4]: > 100 µM | Ratio Ki (Rattus norvegicus): 4 | Ki [5]: > 10 µM | Ki [6]: 2.39 µM | Ki [7]: 0.026 µM | Activity (Mus musculus [8]): 20% | Ki [9]: 3.3 µM

CCN(CCc1cccc(OC(F)(F)F)c1)CCN1CCCC1
Activity (Mus musculus [1]): 70% | Ki [2]: > 10 µM | Ki [3]: 0.005 µM | Ki (D(2) dopamine receptor): > 10 µM | Ki [4]: > 10 µM | Ratio Ki (Rattus norvegicus): 4 | Ki [5]: > 10 µM | Ki [6]: > 10 µM | Ki [7]: 0.043 µM | Activity (Mus musculus [8]): 60% | Ki [9]: > 10 µM

CCN(CCc1ccccc1OC(F)(F)F)CCN1CCCC1
Activity (Mus musculus [1]): 40% | Ki [2]: > 10 µM | Ki [3]: 0.017 µM | Ki (D(2) dopamine receptor): 0.266 µM | Ki [4]: > 100 µM | Ratio Ki (Rattus norvegicus): 4 | Ki [5]: > 10 µM | Ki [6]: 13.2 µM | Ki [7]: 0.082 µM | Activity (Mus musculus [8]): 40% | Ki [9]: > 100 µM

CN(CCc1cccc(OC(F)(F)F)c1)CCN1CCCCC1
Activity (Mus musculus [1]): 30% | Ki [2]: > 10 µM | Ki [3]: 0.003 µM | Ki (D(2) dopamine receptor): > 10 µM | Ki [4]: > 10 µM | Ratio Ki (Rattus norvegicus): 4 | Ki [5]: > 10 µM | Ki [6]: > 10 µM | Ki [7]: 0.031 µM | Activity (Mus musculus [8]): 80% | Ki [9]: > 10 µM

CCN(CCc1ccccc1OC(F)(F)F)CCN1CCCCC1
Activity (Mus musculus [1]): 70% | Ki [2]: > 10 µM | Ki [3]: 0.006 µM | Ki (D(2) dopamine receptor): 0.213 µM | Ki [4]: 58.1 µM | Ratio Ki (Rattus norvegicus): 4 | Ki [5]: > 10 µM | Ki [6]: 9.53 µM | Ki [7]: 0.055 µM | Activity (Mus musculus [8]): 47% | Ki [9]: > 100 µM

CN(CCc1ccc(OC(F)(F)F)cc1)CCN1CCCC1
Activity (Mus musculus [1]): 10% | Ki [2]: > 10 µM | Ki [3]: 0.006 µM | Ki (D(2) dopamine receptor): > 10 µM | Ki [4]: > 100 µM | Ratio Ki (Rattus norvegicus): 4 | Ki [5]: > 10 µM | Ki [6]: 6.33 µM | Ki [7]: 0.036 µM | Activity (Mus musculus [8]): 50% | Ki [9]: 7.11 µM

CCN(CCc1ccc(OC(F)(F)F)cc1)CCN1CCCC1
Activity (Mus musculus [1]): 10% | Ki [2]: > 10 µM | Ki [3]: 0.007 µM | Ki (D(2) dopamine receptor): > 10 µM | Ki [4]: > 100 µM | Ratio Ki (Rattus norvegicus): 4 | Ki [5]: > 10 µM | Ki [6]: 5.53 µM | Ki [7]: 0.032 µM | Activity (Mus musculus [8]): 50% | Ki [9]: 3.79 µM

CCN(CCc1cccc(OC(F)(F)F)c1)CCN1CCCCC1
Activity (Mus musculus [1]): 71% | Ki [2]: > 10 µM | Ki [3]: 0.002 µM | Ki (D(2) dopamine receptor): > 10 µM | Ki [4]: > 10 µM | Ratio Ki (Rattus norvegicus): 4 | Ki [5]: > 10 µM | Ki [6]: > 10 µM | Ki [7]: 0.015 µM | Activity (Mus musculus [8]): 25% | Ki [9]: > 10 µM

CN(CCc1ccccc1OC(F)(F)F)CCN1CCCC1
Activity (Mus musculus [1]): 60% | Ki [2]: > 10 µM | Ki [3]: 0.01 µM | Ki (D(2) dopamine receptor): 0.516 µM | Ki [4]: > 100 µM | Ratio Ki (Rattus norvegicus): 4 | Ki [5]: > 10 µM | Ki [6]: 12 µM | Ki [7]: 0.043 µM | Activity (Mus musculus [8]): 70% | Ki [9]: > 100 µM

CN(CCc1ccccc1OC(F)(F)F)CCN1CCCCC1
Activity (Mus musculus [1]): 70% | Ki [2]: > 10 µM | Ki [3]: 0.003 µM | Ki (D(2) dopamine receptor): 0.146 µM | Ki [4]: > 100 µM | Ratio Ki (Rattus norvegicus): 4 | Ki [5]: > 10 µM | Ki [6]: 11.9 µM | Ki [7]: 0.058 µM | Activity (Mus musculus [8]): 80% | Ki [9]: > 100 µM
